Data from publication PMC3081996 (Bioorganic & medicinal chemistry letters, 2010).
pIC50: −log10 of the molar value. “Also recorded” adds a separate entry of the source.

Key:
Format in all cases: biochemical
human TG2 [1] = molecular target: T1, human TG2 (Homo sapiens, UniProt P21980); assay: GDH-coupled deamidation assay with Cbz-Gln-Gly; settings: for GDH-coupled assay α (ratio Ki’/Ki): Table 4, [TG2] = 0.5 µM, mixed inhibition model
T1 sequence (P21980 1-687): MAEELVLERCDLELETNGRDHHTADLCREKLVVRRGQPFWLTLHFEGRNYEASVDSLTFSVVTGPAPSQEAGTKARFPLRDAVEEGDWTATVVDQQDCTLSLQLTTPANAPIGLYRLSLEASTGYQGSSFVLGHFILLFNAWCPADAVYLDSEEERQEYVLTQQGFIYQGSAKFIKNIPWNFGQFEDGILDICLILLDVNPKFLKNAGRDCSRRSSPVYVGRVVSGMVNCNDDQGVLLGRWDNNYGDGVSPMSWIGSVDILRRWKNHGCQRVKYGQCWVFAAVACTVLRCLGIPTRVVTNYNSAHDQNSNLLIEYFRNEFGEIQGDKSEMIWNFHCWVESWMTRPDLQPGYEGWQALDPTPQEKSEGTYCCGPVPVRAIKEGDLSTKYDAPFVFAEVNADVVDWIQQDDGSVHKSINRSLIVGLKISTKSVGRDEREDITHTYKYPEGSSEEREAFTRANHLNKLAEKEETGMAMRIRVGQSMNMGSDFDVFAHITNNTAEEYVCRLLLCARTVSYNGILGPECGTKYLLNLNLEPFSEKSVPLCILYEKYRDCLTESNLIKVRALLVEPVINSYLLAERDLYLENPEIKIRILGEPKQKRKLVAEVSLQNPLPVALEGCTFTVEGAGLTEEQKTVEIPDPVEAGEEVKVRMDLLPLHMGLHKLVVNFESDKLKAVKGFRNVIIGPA

human TG2 [2] = molecular target: T1, human TG2; assay: direct fluorometric assay; settings: for Fluorescent assay α (ratio Ki’/Ki): Table 4, [TG2] = 15 nM, mixed inhibition model; for binding character in mixed inhibition model (in words): compounds that did not exhibit partial inhibition; for partial inhibition activity (in words): fluorometric assay
How it was run: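 Direct fluorometric assay following release of 7-hydroxycoumarin from an ester substrate by human TG2 at 15 nM. Ki and Ki' are fitted to a mixed inhibition model, with α = Ki'/Ki. A larger α means more competitive inhibition, α = 1 means simple non-competitive, and α < 1 means increasingly uncompetitive.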

human TG2 [3] = molecular target: T1, human TG2; assay: preliminary screening of isatins as TG2 inhibitors
How it was run: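 Coupled GDH assay of TG2-catalysed deamidation of the substrate ZQG, with human TG2 at 0.5 µM. Inhibition by isatin-derived test compounds is read as IC50.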

| SMILES | GDH-coupled assay α (ratio Ki’/Ki) (human TG2 [1]) | TG2 inhibitory activity (in words) (human TG2 [1]; GDH-coupled assay) | also measured |
| --- | --- | --- | --- |
| O=C(/C=C1/C(=O)N(Cc2ccccc2)c2cccc(Cl)c21)c1cccnc1 [Compound 33] | 1.8 |  | Fluorescent assay α (ratio Ki’/Ki) (human TG2 [2]): 3.6; binding character in mixed inhibition model (in words) (human TG2 [2]): non-competitive binding character |
| Nc1ccc(C(=O)/C=C2/C(=O)Nc3cccc(Cl)c32)cc1 [Compound 27] |  |  | partial inhibition activity (in words) (human TG2 [2]): partial inhibition activity |
| O=C1Nc2ccccc2/C1=C1/Nc2ccccc2C1=O [Compound 7, indirubin] |  | inactive |  |
| COc1ccncc1C(=O)/C=C1/C(=O)Nc2cccc(Cl)c21 [Compound 19] |  |  | partial inhibition activity (in words) (human TG2 [2]): partial inhibition activity |
| O=C1Nc2ccc(Br)cc2/C1=C\C(=O)c1cccnc1 [Compound 43] | > 100 |  | Fluorescent assay α (ratio Ki’/Ki) (human TG2 [2]): 4.4; binding character in mixed inhibition model (in words) (human TG2 [2]): non-competitive binding character |
| CC(=O)/C=C1/C(=O)Nc2ccc(Cl)cc21 [Compound 11] | > 100 |  |  |
| CC(=O)/C=C1/C(=O)Nc2cccc(Cl)c21 [Compound 10] | > 100 |  |  |
| O=C1Nc2c(F)cc(F)cc2C1=O [5,7-difluoroisatin] |  |  | pIC50 (human TG2 [3]): 3.35 to 4.19 |
| O=C1C(=O)N(CN2C(=O)C(=O)c3ccccc32)c2ccccc21 [Compound 6] |  | active |  |
| O=C1Nc2cc(Br)ccc2/C1=C\C(=O)c1cccnc1 [Compound 47] |  | nearly as potent as compound 16 | partial inhibition activity (in words) (human TG2 [2]): partial inhibition activity |
| O=C1Nc2cccc(Cl)c2/C1=C\C(=O)c1ccc(Cl)cc1 [Compound 22] |  |  | partial inhibition activity (in words) (human TG2 [2]): partial inhibition activity |
| O=C1Nc2ccc(Cl)cc2C1=O [5-chloro] |  |  | pIC50 (human TG2 [3]): 3.35 to 4.19 |
| O=C1Nc2ccccc2/C1=C\C(=O)c1cccnc1 [Compound 40] | > 100 |  | loss in potency relative to compound 16 (human TG2 [1]; GDH-coupled assay IC50): > 20 fold |
| CC(=O)/C=C1/C(=O)Nc2ccccc21 [Compound 9] |  | promising inhibitors |  |
| O=C1Nc2cccc(Br)c2/C1=C\C(=O)c1cccnc1 [Compound 41] | > 100 | sub-micromolar inhibitor | Fluorescent assay α (ratio Ki’/Ki) (human TG2 [2]): 2.6; binding character in mixed inhibition model (in words) (human TG2 [2]): non-competitive binding character |
| CC(=O)/C=C1/C(=O)Nc2cc(F)ccc21 [Compound 12] | > 100 |  |  |
| Cc1cc(C)c(CN2C(=O)C(=O)c3ccccc32)cc1CN1C(=O)C(=O)c2ccccc21 [Compound 4] |  | active |  |
| O=C1Nc2cccc(Cl)c2/C1=C\C(=O)c1ccccc1 [Compound 20] | > 100 |  |  |
| O=C1Nc2c(Cl)cccc2/C1=C\C(=O)c1cccnc1 [Compound 48] |  |  | partial inhibition activity (in words) (human TG2 [2]): partial inhibition activity |
| CN1C(=O)/C(=C/C(=O)c2cccnc2)c2c(Cl)cccc21 [Compound 28] | > 100 |  |  |
| O=C1Nc2cc(Cl)ccc2/C1=C\C(=O)c1cccnc1 [Compound 46] | 0.86 | nearly as potent as compound 16 | mode of inhibition (Lineweaver-Burk analysis) (human TG2 [1]; GDH-coupled assay): non-competitive, allosteric mode of action; also recorded: non-competitive inhibitory character |
| O=C1Nc2ccccc2/C1=C1\C(=O)Nc2ccccc21 [Compound 8, isoindigotin] |  | promising inhibitors |  |
| O=C1Nc2ccc(I)cc2C1=O [5-iodo] |  |  | pIC50 (human TG2 [3]): 3.35 to 4.19 |
| O=C1Nc2cccc(Cl)c2/C1=C\C(=O)c1cccnc1 [Compound 16] | > 100 |  |  |
| O=C1Nc2ccc(Br)cc2C1=O [5-bromo] |  |  | pIC50 (human TG2 [3]): 3.35 to 4.19 |
